Reference: ChEMBL document CHEMBL4613315, “Design of First-in-Class Dual EZH2/HDAC Inhibitor: Biochemical Activity and Biological Evaluation in Cancer Cells” (ACS Med Chem Lett, 2020)
Each block holds one molecule with its values, some of them ahead of it. The source made the active and inactive calls. The rule behind the calls is not given here.

Experiments:
[1] = test system: U-937; test: Cytotoxicity against human U937 cells assessed as reduction in cell viability at 10 uM incubated for 96 hrs by CellTiter-Glo Luminescent cell viability assay relative to control; assay type: functional; conditions: U-937, 96 h
In short: (§1)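 Viability of U937 (5–25 μM) and RH4 (5–35 μM) cells after 48, 72 and 96 h of treatment at increasing concentrations.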

[2] = Cytotoxicity against human RH4 cells assessed as reduction in cell viability at 20 uM incubated for 96 hrs by CellTiter-Glo Luminescent cell viability assay relative to control; assay type: functional; conditions: Rh4, 96 h; in short: as §1
[3] = Cytotoxicity against human RH4 cells assessed as reduction in cell viability at 35 uM incubated for 96 hrs by CellTiter-Glo Luminescent cell viability assay relative to control; assay type: functional; conditions: Rh4, 96 h; in short: as §1
[4] = test system: THP-1; test: Cytotoxicity against human THP1 cells assessed as reduction in cell viability incubated for 72 hrs by CellTiter-Glo Luminescent cell viability assay; assay type: functional, cell-based; conditions: THP-1, 72 h
In short: (§2)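 Antiproliferative IC50 after 72 h of treatment. Values are means of three independent experiments, each measured in triplicate, ± SD.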

[5] = test system: SK-N-SH; test: Cytotoxicity against human SK-N-SH cells assessed as reduction in cell viability incubated for 72 hrs by CellTiter-Glo Luminescent cell viability assay; assay type: functional, cell-based; in short: as §2
[6] = test system: U-937; test: Induction of apoptosis in human U937 cells assessed as late apoptotic cells at 25 uM incubated for 72 hrs by annexin V-FITC staining based flow cytometry (reference value: 0.7 %); assay type: functional
[7] = Cell cycle arrest in human RH4 cells assessed as G2/M accumulation at 28 uM incubated for 72 hrs by propidium iodide staining based flow cytometry (reference value: 18.9 %); assay type: functional
[8] = Induction of apoptosis in human RH4 cells assessed as early apoptotic cells at 14 uM incubated for 72 hrs by annexin V-FITC staining based flow cytometry (reference value: 10.8 %); assay type: functional
[9] = Induction of apoptosis in human RH4 cells assessed as late apoptotic cells at 14 uM incubated for 72 hrs by annexin V-FITC staining based flow cytometry (reference value: 2.1 %); assay type: functional
[10] = Induction of apoptosis in human RH4 cells assessed as early apoptotic cells at 28 uM incubated for 72 hrs by annexin V-FITC staining based flow cytometry (reference value: 10.8 %); assay type: functional
[11] = Induction of apoptosis in human RH4 cells assessed as necrotic cells at 28 uM incubated for 72 hrs by annexin V-FITC staining based flow cytometry (reference value: 0.4 %); assay type: functional
[12] = organism: Homo sapiens; test: Induction of differentiation of human RH4 cells assessed as increase in myogenin level at 7 uM incubated for 96 hrs by Western blot analysis; assay type: functional
In short: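 Myogenin was measured by Western blot in RH4 cells treated at 7 and 14 μM for 48, 72 and 96 h. Vinculin served as the loading control.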

[13] = test system: U-87MG ATCC; test: Upregulation of snail in human U87 cells at 5 to 25 uM incubated for 24 hrs by Western blot analysis; assay type: functional, cell-based
In short: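 U87 glioblastoma cells exposed for 24 h at 5, 10 and 25 μM, with DMSO vehicle as control. Snail and E-cadherin protein levels were read by Western blot, with tubulin as the loading control.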

[14] = Cytotoxicity against human RH4 cells assessed as combinational index measured at fraction affected value of 0.27 in presence of vorinostat at 10 uM incubated for 72 hrs by CellTiter-Glo Luminescent cell viability assay; assay type: functional
In short: (§3)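 Viability after 72 h of single-agent or combined treatment with the HDAC inhibitor (0.05–0.25 μM) and the EZH2 inhibitor. EZH2 inhibitor range: U937 5–25 μM; RH4 10–50 μM. Synergy was assessed by combination index and isobologram analysis.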

[15] = Cytotoxicity against human RH4 cells assessed as combinational index measured at fraction affected value of 0.45 in presence of vorinostat at 20 uM incubated for 72 hrs by CellTiter-Glo Luminescent cell viability assay; assay type: functional; in short: as §3
[16] = Cytotoxicity against human RH4 cells assessed as combinational index measured at fraction affected value of 0.63 in presence of vorinostat at 50 uM incubated for 72 hrs by CellTiter-Glo Luminescent cell viability assay; assay type: functional; in short: as §3
[17] = test system: U-937; test: Cytotoxicity against human U937 cells assessed as reduction in cell viability at 10 uM in presence of vorinostat incubated for 72 hrs by CellTiter-Glo Luminescent cell viability assay relative to control; assay type: functional; conditions: U-937, 72 h; in short: as §3
[18] = molecular target: Histone deacetylase (Homo sapiens) (UniProt Q13547+O15379+Q9UBN7+Q92769+Q9UQL6+Q8WUI4+Q9BY41+Q96DB2+P56524+Q9UKV0+Q969S8); test: Inhibition of HDAC in human U937 cells assessed as Ac-H3 level at 50 uM incubated for 96 hrs by Western blot analysis (reference value: 1); assay type: cell-based; conditions: U-937
[19] = molecular target: T1, Histone-lysine N-methyltransferase EZH2 (Homo sapiens, UniProt Q15910); test: Inhibition of EZH2 in human U937 cells assessed as H3K27me3 level at 50 uM in presence of vorinostat incubated for 96 hrs by Western blot analysis (reference value: 1); assay type: cell-based; conditions: U-937
T1 sequence (Q15910 whole entry, looked up): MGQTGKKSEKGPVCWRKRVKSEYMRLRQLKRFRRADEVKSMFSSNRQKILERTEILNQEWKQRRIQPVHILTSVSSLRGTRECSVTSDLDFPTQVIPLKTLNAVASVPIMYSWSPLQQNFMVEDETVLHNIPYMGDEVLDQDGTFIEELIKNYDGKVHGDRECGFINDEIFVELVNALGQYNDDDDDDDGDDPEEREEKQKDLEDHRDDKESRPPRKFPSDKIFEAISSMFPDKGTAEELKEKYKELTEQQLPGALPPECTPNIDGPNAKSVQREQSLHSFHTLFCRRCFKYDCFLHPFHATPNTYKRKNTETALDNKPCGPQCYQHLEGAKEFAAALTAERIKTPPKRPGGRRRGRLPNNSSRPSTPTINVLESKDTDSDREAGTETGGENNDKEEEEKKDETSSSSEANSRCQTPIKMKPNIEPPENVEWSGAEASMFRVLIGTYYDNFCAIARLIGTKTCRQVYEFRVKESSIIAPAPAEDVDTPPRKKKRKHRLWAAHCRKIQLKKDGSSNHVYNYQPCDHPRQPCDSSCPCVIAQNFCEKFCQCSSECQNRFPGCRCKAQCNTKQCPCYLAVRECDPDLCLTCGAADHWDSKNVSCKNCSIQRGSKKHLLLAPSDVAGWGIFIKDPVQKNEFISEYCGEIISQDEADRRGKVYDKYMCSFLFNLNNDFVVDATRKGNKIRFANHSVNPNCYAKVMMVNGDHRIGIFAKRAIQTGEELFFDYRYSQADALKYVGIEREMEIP
In short: (§4)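 U937 leukemia cells given EZH2 inhibitor 50 μM together with HDAC inhibitor 0.5 μM; Western blot at 96 and 120 h for H3K27me3 or acetyl-H3, actin as loading control; densitometry normalized to loading control then to DMSO vehicle.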

[20] = molecular target: T1, Histone-lysine N-methyltransferase EZH2; test: Inhibition of EZH2 in human U937 cells assessed as H3K27me3 level at 50 uM in presence of vorinostat incubated for 120 hrs by Western blot analysis (reference value: 1); assay type: cell-based; conditions: U-937; in short: as §4
[21] = molecular target: T1, Histone-lysine N-methyltransferase EZH2; test: Inhibition of EZH2 in human RH4 cells assessed as H3K27me3 level at 50 uM in presence of vorinostat incubated for 72 hrs by Western blot analysis (reference value: 1); assay type: cell-based
In short: (§5)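 RH4 cells co-treated with EZH2 inhibitor at 50 μM plus HDAC inhibitor at 0.15 μM; Western blot after 72 or 96 h for H3K27me3 or acetyl-tubulin, vinculin loading control; densitometry normalized to loading control then DMSO vehicle.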

[22] = molecular target: T1, Histone-lysine N-methyltransferase EZH2; test: Inhibition of EZH2 in human RH4 cells assessed as H3K27me3 level at 50 uM in presence of vorinostat incubated for 96 hrs by Western blot analysis (reference value: 1); assay type: cell-based; in short: as §5

SMILES: Cc1cc(C)c(CNC(=O)c2cc(C)n(-c3cccc(NC(=O)CCCCCCC(=O)NO)c3)c2C)c(=O)[nH]1
inhibition at 10 µM [1]: 60%
inhibition at 20 µM [2]: > 60%
inhibition at 35 µM [3]: 90%
IC50 [4]: 12 µM
IC50 [5]: 25 µM
Activity [6]: 1.4%
Activity [7]: 6.4%
Activity [8]: 13.8%
Activity [9]: 3.2%
Activity [10]: 26.5%
Activity [11]: 0.4%
Activity [12]: Active
Activity [13]: inactive

fold change (FC) [18]: 1.4
fold change (FC) [19]: 1.1
fold change (FC) [20]: 0.6
fold change (FC) [21]: 0.02
fold change (FC) [22]: 0.2
SMILES: Cc1cc(C)c(CNC(=O)c2cc(C)n(-c3ccccc3)c2C)c(=O)[nH]1
CI [14]: 0.64
CI [15]: 0.49
CI [16]: 0.54
inhibition at 10 µM [17]: 70%
